# Measured values as given in ChEMBL document CHEMBL1158339, “Synthesis and anti-microbial screening of some Schiff bases of 3-amino-6,8-dibromo-2-phenylquinazolin-4(3H)-ones” (2009).
# What was measured:
# Type in all cases: functional
# [1] = tested on: Aspergillus niger; test: Antifungal activity against Aspergillus niger ATCC 9029 after 48 hrs by paper disk diffusion technique
# In short: (§1)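 Fungal disc diffusion. Autoclaved (120 °C, 30 min) medium is inoculated at 40–50 °C with 1 ml/100 ml of a 10⁵ cfu/ml McFarland-matched suspension and poured to 3–4 mm. Compound-impregnated paper discs in dimethyl formamide are applied. Plates are held 1 h at room temperature, then incubated 48 h at 37 °C.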
# [2] = tested on: Staphylococcus epidermidis; test: Antibacterial activity against Staphylococcus epidermidis ATCC 155 after 24 hrs by agar streak dilution method; conditions: ATCC 155, 24 h
# In short: (§2)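 Agar streak dilution MIC. Stock […] in dimethyl formamide. Graded quantities go into molten sterile nutrient agar, poured at 40–50 °C to 3–4 mm depth and left to solidify. Plates are streaked with about 10⁵ cfu/ml bacterial suspension and incubated 24 h at 37 °C. MIC is the lowest concentration with no visible growth.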
# [3] = tested on: Aspergillus fumigatus; test: Antifungal activity against Aspergillus fumigatus ATCC 46645 after 48 hrs by agar streak dilution method; conditions: ATCC 46645, 48 h
# In short: as §2, with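 “Fungal agar” for “Agar”, “dilution.” for “dilution MIC.”, “Sabouraud dextrose” for “nutrient”, “inoculated” for “streaked”, “cfu/ml” for “cfu/ml bacterial”, “48” for “24”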
# [4] = tested on: Staphylococcus aureus; test: Antibacterial activity against Staphylococcus aureus ATCC 9144 after 24 hrs by paper disk diffusion technique
# In short: (§3)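 Paper disc diffusion. Nutrient agar autoclaved 120 °C, 30 min, then inoculated at 40–50 °C with 1 ml/100 ml of a 10⁵ cfu/ml suspension matched to McFarland standard and poured to 3–4 mm. Discs impregnated with compound in dimethyl formamide are laid on the solidified agar. Plates are held 1 h at room temperature, then 24 h at 37 °C.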
# [5] = tested on: Aspergillus niger; test: Antifungal activity against Aspergillus niger ATCC 9029 after 48 hrs by agar streak dilution method; conditions: ATCC 9029, 48 h
# In short: as §2, with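 “Fungal agar” for “Agar”, “dilution.” for “dilution MIC.”, “Sabouraud dextrose” for “nutrient”, “inoculated” for “streaked”, “cfu/ml” for “cfu/ml bacterial”, “48” for “24”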
# [6] = tested on: Bacillus cereus; test: Antibacterial activity against Bacillus cereus ATCC 11778 after 24 hrs by agar streak dilution method; conditions: ATCC 11778, 24 h; in short: as §2
# [7] = tested on: Micrococcus luteus; test: Antibacterial activity against Micrococcus luteus ATCC 4698 after 24 hrs by agar streak dilution method; conditions: NCTC 2665, 24 h; in short: as §2
# [8] = tested on: Escherichia coli; test: Antibacterial activity against Escherichia coli ATCC 25922 after 24 hrs by agar streak dilution method; conditions: ATCC 25922, 24 h; in short: as §2
# [9] = tested on: Pseudomonas aeruginosa; test: Antibacterial activity against Pseudomonas aeruginosa ATCC 2853 after 24 hrs by agar streak dilution method; conditions: ATCC 2853, 24 h; in short: as §2
# [10] = tested on: Micrococcus luteus; test: Antibacterial activity against Micrococcus luteus ATCC 4698 after 24 hrs by paper disk diffusion technique; in short: as §3
# [11] = tested on: Klebsiella pneumoniae; test: Antibacterial activity against Klebsiella pneumoniae ATCC 11298 after 24 hrs by paper disk diffusion technique; in short: as §3
# [12] = tested on: Escherichia coli; test: Antibacterial activity against Escherichia coli ATCC 25922 after 24 hrs by paper disk diffusion technique; in short: as §3
# [13] = tested on: Aspergillus fumigatus; test: Antifungal activity against Aspergillus fumigatus ATCC 46645 after 48 hrs by paper disk diffusion technique; in short: as §1
# [14] = tested on: Staphylococcus epidermidis; test: Antibacterial activity against Staphylococcus epidermidis ATCC 155 after 24 hrs by paper disk diffusion technique; in short: as §3
# [15] = tested on: Pseudomonas aeruginosa; test: Antibacterial activity against Pseudomonas aeruginosa ATCC 2853 after 24 hrs by paper disk diffusion technique; in short: as §3
# [16] = tested on: Staphylococcus aureus; test: Antibacterial activity against Staphylococcus aureus ATCC 9144 after 24 hrs by agar streak dilution method; conditions: ATCC 9144, 24 h; in short: as §2
# [17] = tested on: Bacillus cereus; test: Antibacterial activity against Bacillus cereus ATCC 11778 after 24 hrs by paper disk diffusion technique; in short: as §3
# [18] = tested on: Klebsiella pneumoniae; test: Antibacterial activity against Klebsiella pneumoniae ATCC 11298 after 24 hrs by agar streak dilution method; conditions: ATCC 11298, 24 h; in short: as §2
SMILES,MIC [2],MIC [3],MIC [5],MIC [6],MIC [7],MIC [8],MIC [9],MIC [16],MIC [18],inhibition zone (IZ) [1],inhibition zone (IZ) [4],inhibition zone (IZ) [10],inhibition zone (IZ) [11],inhibition zone (IZ) [12],inhibition zone (IZ) [13],inhibition zone (IZ) [14],inhibition zone (IZ) [15],inhibition zone (IZ) [17]
CN(C)c1ccc(/C=N/n2c(-c3ccccc3)nc3c(Br)cc(Br)cc3c2=O)cc1,19.8 µg/mL,15.9 µg/mL,14.7 µg/mL,30.1 µg/mL,26.2 µg/mL,29.1 µg/mL,32.1 µg/mL,27.9 µg/mL,22.7 µg/mL,19 mm,19 mm,21 mm,23 mm,20 mm,22 mm,25 mm,18 mm,19 mm
O=c1c2cc(Br)cc(Br)c2nc(-c2ccccc2)n1/N=C/c1ccccc1O,21.3 µg/mL,13.6 µg/mL,12.2 µg/mL,19.9 µg/mL,28.2 µg/mL,20.4 µg/mL,37.2 µg/mL,21.8 µg/mL,24.3 µg/mL,22 mm,20 mm,18 mm,22 mm,22 mm,23 mm,24 mm,17 mm,21 mm
Cc1ccc(/C=N/n2c(-c3ccccc3)nc3c(Br)cc(Br)cc3c2=O)cc1,22.6 µg/mL,14.6 µg/mL,15.2 µg/mL,21.9 µg/mL,25.1 µg/mL,19.8 µg/mL,21.2 µg/mL,31.1 µg/mL,29.1 µg/mL,22 mm,18 mm,23 mm,19 mm,24 mm,24 mm,20 mm,22 mm,21 mm
COc1cc(/C=N/n2c(-c3ccccc3)nc3c(Br)cc(Br)cc3c2=O)cc(OC)c1OC,19.1 µg/mL,10.1 µg/mL,8.6 µg/mL,21.7 µg/mL,18.8 µg/mL,18.2 µg/mL,19.3 µg/mL,18.9 µg/mL,16.7 µg/mL,26 mm,26 mm,24 mm,28 mm,27 mm,24 mm,25 mm,24 mm,23 mm

# The next lines start with results.
MIC [2],MIC [3],MIC [5],MIC [6],MIC [7],MIC [8],MIC [9],MIC [16],MIC [18],SMILES,inhibition zone (IZ) [1],inhibition zone (IZ) [4],inhibition zone (IZ) [10],inhibition zone (IZ) [11],inhibition zone (IZ) [12],inhibition zone (IZ) [13],inhibition zone (IZ) [14],inhibition zone (IZ) [15],inhibition zone (IZ) [17]
25.6 µg/mL,12.6 µg/mL,10.2 µg/mL,36.1 µg/mL,33.8 µg/mL,20.2 µg/mL,22.8 µg/mL,28.4 µg/mL,21.8 µg/mL,O=c1c2cc(Br)cc(Br)c2nc(-c2ccccc2)n1/N=C/c1ccc(Cl)cc1,25 mm,19 mm,23 mm,25 mm,27 mm,22 mm,20 mm,26 mm,19 mm
33.6 µg/mL,11.1 µg/mL,9.7 µg/mL,29.4 µg/mL,31.8 µg/mL,33.4 µg/mL,28.7 µg/mL,35.4 µg/mL,27.7 µg/mL,O=c1c2cc(Br)cc(Br)c2nc(-c2ccccc2)n1/N=C/c1ccccc1,24 mm,17 mm,19 mm,21 mm,17 mm,22 mm,18 mm,19 mm,20 mm
